How the values were obtained:
[1] = biological target: Muscarinic acetylcholine receptor M3 (Homo sapiens, UniProt P20309); assay: Displacement of [3H]-N-methyl-scopolamine from human muscarinic M3 receptor after 6 hrs by cell based assay
Procedure, shortened: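 Human M3 receptor-expressing cell membranes incubated up to 6 h at 37 °C with 1 nM [3H]N-methyl-scopolamine and serial dilutions of compound. Buffer 10 mM Hepes, 100 mM NaCl, 10 mM MgCl2, pH 7.4 at 37 °C. IC50 from displacement converted to Ki by Cheng–Prusoff.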

[2] = biological target: T1, Beta-2 adrenergic receptor (Homo sapiens, UniProt P07550); assay: Agonist activity at human beta2-adrenoceptor expressed in HEK cells assessed as increase of cAMP level after 10 mins by radioimmunoassay; format: functional, cell-based, HEK293
[3] = biological target: T1, Beta-2 adrenergic receptor; assay: Displacement of [3H]-dihydroalprenolol from human beta2-adrenoceptor expressed in HEK cells after 4 hrs; format: cell-based, HEK293

Sequence of Muscarinic acetylcholine receptor M3 (P20309 whole entry): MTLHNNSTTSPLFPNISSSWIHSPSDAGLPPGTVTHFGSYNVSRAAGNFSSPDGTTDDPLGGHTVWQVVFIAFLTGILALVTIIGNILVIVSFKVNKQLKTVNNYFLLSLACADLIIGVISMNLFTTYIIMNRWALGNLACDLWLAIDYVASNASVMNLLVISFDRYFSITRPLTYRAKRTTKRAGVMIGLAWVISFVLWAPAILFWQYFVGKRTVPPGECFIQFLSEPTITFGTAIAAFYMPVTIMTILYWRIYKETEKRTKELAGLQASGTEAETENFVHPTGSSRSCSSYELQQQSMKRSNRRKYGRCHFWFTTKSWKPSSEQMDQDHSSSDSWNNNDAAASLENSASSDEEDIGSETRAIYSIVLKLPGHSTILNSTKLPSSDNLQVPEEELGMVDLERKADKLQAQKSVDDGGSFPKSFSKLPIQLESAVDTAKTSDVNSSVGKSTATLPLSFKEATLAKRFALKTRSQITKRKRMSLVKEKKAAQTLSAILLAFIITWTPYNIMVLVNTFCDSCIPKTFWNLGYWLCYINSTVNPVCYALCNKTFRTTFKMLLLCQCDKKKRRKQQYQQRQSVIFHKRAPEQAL
T1 sequence (P07550 whole entry): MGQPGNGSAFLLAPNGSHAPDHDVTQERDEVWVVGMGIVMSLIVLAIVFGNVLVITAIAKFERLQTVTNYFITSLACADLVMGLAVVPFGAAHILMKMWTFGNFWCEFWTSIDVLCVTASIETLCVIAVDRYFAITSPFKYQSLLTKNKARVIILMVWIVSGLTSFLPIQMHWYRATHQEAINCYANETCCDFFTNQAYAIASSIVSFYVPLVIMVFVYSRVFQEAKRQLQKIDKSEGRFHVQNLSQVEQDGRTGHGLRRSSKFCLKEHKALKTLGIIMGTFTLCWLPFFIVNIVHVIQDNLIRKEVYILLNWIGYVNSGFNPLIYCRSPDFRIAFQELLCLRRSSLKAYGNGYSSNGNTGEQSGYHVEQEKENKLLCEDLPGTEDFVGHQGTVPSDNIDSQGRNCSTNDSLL

Structure (SMILES) | Ki [1] [nM] | EC50 [2] [nM] | Ki [3] [nM]
NCCCCCCCCN1CCC(OC(=O)Nc2ccccc2-c2ccccc2)CC1 | 1.8 |  | 
O=C(Nc1ccccc1-c1ccccc1)OC1CCNCC1 | 46 |  | 
O=C(Nc1ccccc1-c1ccccc1)O[C@H]1C[N+]2(CCCCCCCCCNCC(O)c3ccc(O)c4[nH]c(=O)ccc34)CCC1CC2 (stereo not given in full) | 140 | 8.9 | 123
NCCCCCCCN1CCC(OC(=O)Nc2ccccc2-c2ccccc2)CC1 | 0.53 |  | 
CCN1CCC(OC(=O)Nc2ccccc2-c2ccccc2)CC1 | 55 |  | 
CCCCCCCCCN1CCC(OC(=O)Nc2ccccc2-c2ccccc2)CC1 | 9.5 |  | 
CN1CCC(OC(=O)Nc2ccccc2-c2ccccc2)CC1 | 22 |  | 
NCCCCCCN1CCC(OC(=O)Nc2ccccc2-c2ccccc2)CC1 | 19 |  | 
CCCCCCCCN1CCC(OC(=O)Nc2ccccc2-c2ccccc2)CC1 | 7 |  | 
NCCCCN1CCC(OC(=O)Nc2ccccc2-c2ccccc2)CC1 | 84 |  | 
O=C(Nc1ccccc1-c1ccccc1)NC1CCN(CCCCCCCCCNCC(O)c2ccc(O)c3[nH]c(=O)ccc23)CC1 (stereo not given) | 7.5 | 8.4 | 115
NCCCCCCCCCN1CCC(OC(=O)Nc2ccccc2-c2ccccc2)CC1 | 0.75 |  | 
NCCCCCN1CCC(OC(=O)Nc2ccccc2-c2ccccc2)CC1 | 98 |  | 
O=C(Nc1ccccc1-c1ccccc1)OC1CCN(CCCCCCCNC[C@H](O)c2ccc(O)c3[nH]c(=O)ccc23)CC1 | 0.74 | 1.1 | 10
C[N+]1(CCCCCCCCCNC[C@H](O)c2ccc(O)c3[nH]c(=O)ccc23)[C@@H]2C[C@H](OC(=O)C(O)(c3cccs3)c3cccs3)C[C@@H]1[C@H]1O[C@H]12 (stereo not given in full) | 4.6 | 0.9 | 36
CCCCCCCN1CCC(OC(=O)Nc2ccccc2-c2ccccc2)CC1 | 5.1 |  | 
CCCCCCCCCCCN1CCC(OC(=O)Nc2ccccc2-c2ccccc2)CC1 | 48 |  | 

Further compounds by falling Ki [1], results first:

Ki [1] [nM] | EC50 [2] [nM] | Ki [3] [nM] | Structure (SMILES)
77 |  |  | CCCN1CCC(OC(=O)Nc2ccccc2-c2ccccc2)CC1
67 |  |  | NCCCN1CCC(OC(=O)Nc2ccccc2-c2ccccc2)CC1
50 |  |  | NCCN1CCC(OC(=O)Nc2ccccc2-c2ccccc2)CC1
32 | 3.3 | 60 | NC(=O)C(c1ccccc1)(c1ccccc1)[C@@H]1CCN(CCCCCCCCCNCC(O)c2ccc(O)c3[nH]c(=O)ccc23)C1 (stereo not given in full)
28 | 1.3 | 19 | O=C(Nc1ccccc1-c1ccccc1)OC1CCN(CCCNC[C@H](O)c2ccc(O)c3[nH]c(=O)ccc23)CC1
25 |  |  | CCCCCCCCCCN1CCC(OC(=O)Nc2ccccc2-c2ccccc2)CC1
17 |  |  | CCCCN1CCC(OC(=O)Nc2ccccc2-c2ccccc2)CC1
14 |  |  | CCCCCN1CCC(OC(=O)Nc2ccccc2-c2ccccc2)CC1
4.8 |  |  | CCCCCCN1CCC(OC(=O)Nc2ccccc2-c2ccccc2)CC1
2.6 |  |  | NCCCCCCCCCCCCN1CCC(OC(=O)Nc2ccccc2-c2ccccc2)CC1
2.5 |  |  | NCCCCCCCCCCCN1CCC(OC(=O)Nc2ccccc2-c2ccccc2)CC1
1.6 |  |  | NCCCCCCCCCCN1CCC(OC(=O)Nc2ccccc2-c2ccccc2)CC1
0.32 | 0.32 | 3.4 | O=C(Nc1ccccc1-c1ccccc1)OC1CCN(CCCCCCCCNC[C@H](O)c2ccc(O)c3[nH]c(=O)ccc23)CC1
0.14 | 2.6 | 21 | O=CNc1cc([C@@H](O)CNCCCCCCCCCN2CCC(OC(=O)Nc3ccccc3-c3ccccc3)CC2)ccc1O
0.14 | 14 | 61 | O=C(Nc1ccccc1-c1ccccc1)OC1CCN(CCCCCCCCCNC[C@H](O)c2ccc(O)c(CO)c2)CC1
